Published values collected from several papers.
Lines come from different studies, so protocols differ.
Read-out: metabolic stability
Species: rat

Structure (SMILES)	system	conditions	half-life [min]
COc1cc(-c2cc(C(C)=O)n3ccccc23)c(OC)cc1Cn1ccnc1	liver microsomes	1 µM, pH 7.4	94.3
OCc1ccc(-c2nn(Cc3ccccn3)c3cccnc23)o1	liver microsomes	1 µM, pH 7.4	> 30
O=C(Nc1ccc(OC(F)(F)Cl)cc1)c1cnc(N2CC[C@@H](O)C2)c(-c2ccn[nH]2)c1	liver microsomes	1 µM, pH 7.4	179
COc1ccccc1Cn1nc(-c2ccc(CO)o2)c2ccccc21	liver microsomes	1 µM, pH 7.4	2
N#Cc1ccc(C[C@H](NC(=O)c2cc3ccc(F)cc3[nH]2)C(=O)N2CCc3ccccc32)cc1	liver microsomes	10 µM, pH 7.4	105
NCc1ccc(-c2nn(Cc3ccncc3)c3ccccc23)o1	liver microsomes	1 µM, pH 7.4	~17
COc1ccc(Cn2cc(CO[C@@H]3O[C@H]4[C@H](OC[C@H]4O)[C@H]3O)nn2)cc1	liver microsomes	–	120
N#Cc1ccc(C[C@H](Nc2nnc(-c3cccc(F)c3)s2)C(=O)N2CCc3ccccc32)cc1	liver microsomes	10 µM, pH 7.4	47
O=C1c2ccccc2C(=O)N1CCCN1CCN(C(c2ccc(F)cc2)c2ccc(F)cc2)CC1	liver microsomes	100 ng/mL	3.9
NCc1ccc(-c2nn(Cc3ccccc3)c3ccccc23)o1	liver microsomes	–	85
N#Cc1ccc(C[C@H](Nc2nnc(-c3ccc(Br)cc3)o2)C(=O)N2CCc3ccccc32)cc1	liver microsomes	10 µM, pH 7.4	27
Cc1[nH]c(C)c(S(=O)(=O)Nc2ccc(C(F)(F)F)c(Cl)c2)c1C(=O)N1CCC(F)(F)C1	liver microsomes	–	8
N#Cc1ccc(C[C@H](Nc2c(Nc3ccc(F)cc3)c(=O)c2=O)C(=O)N2CCc3ccccc32)cc1	liver microsomes	10 µM, pH 7.4	20
C=CCn1c(=O)c2cnc(Nc3ccc(N4CCN(C)CC4)cc3)nc2n1-c1ccc2c(n1)[C@@](O)(CC)CC2	hepatocytes	–	175
